# Active and inactive are the calls of the source.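 How the source made its calls, unless noted: active means viability at or under a set limit in both replicates, limit being median viability minus 3 SD (cut at about 48% in these data, passing the limit was not always enough); inconclusive means at or under the limit in just one replicate; inactive means at or above the limit in both replicates.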
# Experiments:
# [1] = Her2 expression decrease, cell viability multiplex – SKBR3 breast tumor cells, AlphaScreen, ATP viability, primary screen (AID 461;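 active means Her2 level under about 52% in both replicate screens, with viability over 70% of control, limit read from the data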;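 on Her2 level: lower value means less Her2 protein in the cells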;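 on viability: percent of carrier control wells set as 100% viability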); details: SKBR3 Her2 protein level, 18-24 h, measured here: SKBR3 viability, ATP luminescence, at 10 µM
# [2] = molecular target: Receptor tyrosine-protein kinase erbB-2 (Homo sapiens) (UniProt P04626); test: as above; details: 18-24 h, at 10 µM, stronger effect = lower value
# Chain of Receptor tyrosine-protein kinase erbB-2 (Homo sapiens) (P04626 whole entry, looked up): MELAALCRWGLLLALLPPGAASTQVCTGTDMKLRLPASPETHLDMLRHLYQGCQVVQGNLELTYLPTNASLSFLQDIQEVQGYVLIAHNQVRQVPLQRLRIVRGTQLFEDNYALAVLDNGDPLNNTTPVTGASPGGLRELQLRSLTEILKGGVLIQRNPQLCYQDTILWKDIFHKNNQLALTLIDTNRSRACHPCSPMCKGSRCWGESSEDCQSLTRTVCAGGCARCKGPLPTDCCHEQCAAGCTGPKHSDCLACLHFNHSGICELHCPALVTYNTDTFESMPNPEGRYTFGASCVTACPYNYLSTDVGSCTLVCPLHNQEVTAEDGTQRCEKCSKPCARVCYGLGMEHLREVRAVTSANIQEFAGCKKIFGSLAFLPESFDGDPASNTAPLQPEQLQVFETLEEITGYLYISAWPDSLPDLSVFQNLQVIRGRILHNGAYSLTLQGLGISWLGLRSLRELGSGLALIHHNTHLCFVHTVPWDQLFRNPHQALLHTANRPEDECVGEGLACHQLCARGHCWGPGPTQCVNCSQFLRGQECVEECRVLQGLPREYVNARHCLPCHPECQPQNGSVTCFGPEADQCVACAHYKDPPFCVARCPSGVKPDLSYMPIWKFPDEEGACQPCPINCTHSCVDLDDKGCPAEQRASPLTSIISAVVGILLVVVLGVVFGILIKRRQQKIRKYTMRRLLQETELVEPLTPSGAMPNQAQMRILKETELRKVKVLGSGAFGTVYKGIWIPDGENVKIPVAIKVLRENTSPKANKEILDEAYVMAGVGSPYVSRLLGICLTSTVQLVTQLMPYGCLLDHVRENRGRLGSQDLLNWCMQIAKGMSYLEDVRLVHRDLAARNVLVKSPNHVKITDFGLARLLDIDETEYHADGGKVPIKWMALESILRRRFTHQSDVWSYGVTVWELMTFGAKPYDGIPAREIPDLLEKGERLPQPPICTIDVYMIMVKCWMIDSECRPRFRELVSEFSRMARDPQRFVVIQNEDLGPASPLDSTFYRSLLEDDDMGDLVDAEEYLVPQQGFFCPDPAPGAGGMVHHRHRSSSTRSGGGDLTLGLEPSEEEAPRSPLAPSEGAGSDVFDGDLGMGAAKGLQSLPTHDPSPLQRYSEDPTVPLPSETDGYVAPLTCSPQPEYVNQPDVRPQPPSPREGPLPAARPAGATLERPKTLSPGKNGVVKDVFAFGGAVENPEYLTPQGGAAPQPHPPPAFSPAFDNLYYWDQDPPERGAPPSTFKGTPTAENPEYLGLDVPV
# [3] = reduced viability of SK-BR-3 breast cancer cells – cell-based, 24 h, human, pilot screen (AID 572;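 active means viability at or below 10% of carrier control in both of two separate runs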;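 further: compound exposure lasted between 18 and 24 h rather than exactly 24 h; 100% = carrier-treated control wells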); details: SK-BR-3 viability, CellTiter-Glo luminescence, at 10 µM, stronger effect = lower value
# [4] = HUVEC growth inhibition – cell-based, human, primary screen (AID 575;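 active means viability at or below 30% in both replicate assays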;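 further: 100% = median of untreated cell wells with 0.1% DMSO on each plate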); details: HUVEC proliferation, CellTiter-Glo luminescence, 72 h; at 10 µM; stronger effect = lower value
# How it was run: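 System: primary human umbilical vein endothelial cells; Quantity: 1250 endothelial cells in each well; Buffer or medium: supplemented EBM, 2% fetal bovine serum; Doses: one dose, 10 µM final, 0.1% DMSO; Incubation: 72 h compound incubation; Technique: ATP-based CellTiter-Glo luminescent read; Evaluation: percent of median DMSO-control luminescence; Controls: vehicle and MePR control wells.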
# [5] = H69AR cell proliferation blockers – human, duplicate replicates, primary screen (AID 580); details: H69AR lung tumor cells viability, ATP luminescence, 72 h; at 10 µM; stronger effect = lower value;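 further: 100% = mean luminescence of untreated wells and 0% = no signal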
# [6] = MRP1 drug-resistance reversers in H69AR cells – cell-based, doxorubicin co-treatment, pilot screen (AID 601;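 active means viability loss from added drug above about 55%, and viability with drug at most 40%, in both replicates, limit read from the data, passing the limit was not always enough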); details: CellTiter-Glo, 72 h, at 10 µM; for differential viability (reversal): stronger effect = higher value
# [7] = yeast transport mutant growth inhibition pilot in 384-well plates, post-Golgi transport modulator project (AID 636; in the data active means inhibition above about 31%); details: absorbance 615 nm, about 18 h, stronger effect = higher value
# [8] = growth suppression of yeast trafficking mutant, preliminary HTS, modulators of trafficking downstream of Golgi apparatus project, 1536-format plate, OD 615 nm (AID 637; in the data active means inhibition above about 30%); details: yeast transport mutant growth, absorbance 615 nm, 18 h; stronger effect = higher value
# [9] = H69AR cells + 2 uM doxorubicin, measured here: viability with 2 uM doxorubicin, stronger effect = lower value
# [10] = H69AR cells, compound alone cytotoxicity
SMILES,viability [1] [%],Her2 level [2],viability [3],viability [4],viability [5],differential viability (reversal) ([6]; H69AR cells + 2 uM doxorubicin),"viability [6, 9] [%]","viability [6, 10] [%]",inhibition [7],inhibition [8]
CC(=O)N1C(=O)C2(Nc3ccccc3N2)c2ccccc21,110,95.5% (inactive),110% (inactive),104% (inactive),97.6% (inactive),9.47% (inactive),88.1,97.6,-7.16% (inactive),-9.5% (inactive)
O=C(Nc1ccc(N2CCCCC2)cc1)c1ccc(F)cc1,84,106% (inactive),84% (inactive),80% (inactive),83.1% (inactive),4.35% (inactive),78.8,83.1,1.79% (inactive),-0.5% (inactive)
O=C(NC1CC1)C1CCN(c2ccc(S(=O)(=O)N3CCOCC3)cc2)CC1,92.5,138% (inactive),92.5% (inactive),83% (inactive),94.7% (inactive),17.1% (inactive),77.7,94.7,-0.13% (inactive),-10% (inactive)
O=C(NC1CCN(Cc2nnnn2CCc2ccccc2)CC1)c1ccccc1F,81.5,96% (inactive),81.5% (inactive),85.4% (inactive),86.5% (inactive),-11.7% (inactive),98.3,86.5,0.13% (inactive),-0.5% (inactive)
N#C/C(=C(/O)CN1CCOCC1)c1nc2ccccc2s1,89.5,145% (inactive),89.5% (inactive),99.3% (inactive),106% (inactive),5.77% (inactive),100,106,2.73% (inactive),-13.8% (inactive)
Cc1cc(NC(=O)CCC(=O)N(c2cccnc2)C(C(=O)NC2CCCC2)c2ccccc2F)no1 (stereo not given),99,104% (inactive),99% (inactive),99.4% (inactive),93.3% (inactive),4.7% (inactive),88.6,93.3,3.2% (inactive),-2.46% (inactive)
O=C(O)c1cccc(S(=O)(=O)N2CCOCC2)c1,118,121% (inactive),118% (inactive),95% (inactive),98.9% (inactive),3.4% (inactive),95.5,98.9,-1.37% (inactive),11.3% (inactive)
COc1cc(NC(=O)C2CC(c3cccc(OC)c3OC)=NO2)cc(OC)c1OC (stereo not given),83,99% (inactive),83% (inactive),54.9% (inactive),27.3% (active),-41.8% (inactive),69.1,27.3,6.84% (inactive),-4.18% (inactive)
O=C(COc1ccccc1)Nc1nc2ccccc2[nH]1,91.5,93% (inactive),91.5% (inactive),92.5% (inactive),91.5% (inactive),5.92% (inactive),85.6,91.5,-1.04% (inactive),-3.93% (inactive)
CCCCOCCCNC(=O)c1cccs1,103,102% (inactive),103% (inactive),97.8% (inactive),104% (inactive),11.5% (inactive),92.5,104,-2.21% (inactive),-3.17% (inactive)
COC(=O)C(C)C1Sc2ccccc2NC1=O (stereo not given),121,100% (inactive),121% (inactive),119% (inactive),93.9% (inactive),12.1% (inactive),81.8,93.9,-7.7% (inactive),2.83% (inactive)
COCCn1c(SCC(=O)Nc2sc(C)c(C)c2C#N)nnc1C(C)C,98,92.5% (inactive),98% (inactive),96% (inactive),89.6% (inactive),-3.22% (inactive),92.8,89.6,-0.13% (inactive),-4.35% (inactive)
CC(=O)N(C(C)=O)c1c(C#N)c(C)n(-c2ccccc2)c1C(=O)c1ccccc1,86.5,88% (inactive),86.5% (inactive),78.4% (inactive),77.9% (inactive),-9.1% (inactive),87,77.9,-2.53% (inactive),-2.58% (inactive)
CC1=CCC(C(C)(C)NC(=O)c2ccccc2)C/C1=N\O (stereo not given),104,98.5% (inactive),104% (inactive),112% (inactive),106% (inactive),17.3% (inactive),88.6,106,-0.81% (inactive),4.44% (inactive)
Cc1ccc(-n2nc(C(=O)N3CCN(C)CC3)c3c4ccccc4n(C)c3c2=O)cc1,90.5,80% (inactive),90.5% (inactive),99.9% (inactive),96.8% (inactive),2.81% (inactive),93.9,96.8,-1.97% (inactive),-1.61% (inactive)
O=C(c1ccco1)N1CCN(c2ccc(Cl)cc2)CC1,86,116% (inactive),86% (inactive),95.6% (inactive),99.8% (inactive),19.1% (inactive),80.8,99.8,-0.93% (inactive),-5.4% (inactive)

SMILES,viability [1] [%],Her2 level [2],viability [3],viability [4],viability [5],differential viability (reversal) ([6]; H69AR cells + 2 uM doxorubicin),"viability [6, 9] [%]","viability [6, 10] [%]",inhibition [7],inhibition [8]
COc1cc(NC(=O)c2cc(CC(C)C)on2)c(OC)cc1Cl,92,102% (inactive),92% (inactive),105% (inactive),88.9% (inactive),-3.37% (inactive),92.2,88.9,1.15% (inactive),-5.33% (inactive)
Nc1nc2sc3c(c2c(=O)s1)CCCC3,112,108% (inactive),112% (inactive),60.3% (inactive),74.7% (inactive),-3.39% (inactive),78.1,74.7,-2.24% (inactive),1.31% (inactive)
NC(=O)NC(=O)CSc1cccc(C(F)(F)F)c1,138,94.5% (inactive),138% (inactive),90.1% (inactive),88.2% (inactive),1.01% (inactive),87.2,88.2,-8.63% (inactive),2.22% (inactive)
CCOC(=O)c1ccc(Oc2cc(C)nc(SC)n2)cc1,88.5,99% (inactive),88.5% (inactive),36.8% (inactive),16.5% (active),-52% (inactive),68.5,16.5,-5.54% (inactive),2.3% (inactive)
CCOC(=O)c1ccccc1NC(=O)c1cc2sccc2n1C,90,96% (inactive),90% (inactive),70.5% (inactive),81% (inactive),3.9% (inactive),77,81,1.23% (inactive),-2.38% (inactive)
Cc1nc2c(o1)CCc1ccccc1C2O (stereo not given),96,91% (inactive),96% (inactive),93.9% (inactive),94.4% (inactive),-5.3% (inactive),99.7,94.4,-4% (inactive),-2.95% (inactive)
O=C(COc1ccccc1)N1CCN(C(=O)c2cccc(F)c2)CC1,112,90% (inactive),112% (inactive),102% (inactive),101% (inactive),13.9% (inactive),86.7,101,-8.11% (inactive),6.72% (inactive)
Cc1ccc(NC(=O)C2CCCN(S(=O)(=O)c3cnc[nH]3)C2)c(Br)c1 (stereo not given),88.5,92% (inactive),88.5% (inactive),88.1% (inactive),101% (inactive),8.17% (inactive),93.3,101,-0.93% (inactive),-1.97% (inactive)
CCOC(=O)c1ccc(NC(=O)CSc2ncccn2)cc1,104,112% (inactive),104% (inactive),85.9% (inactive),96.9% (inactive),2.45% (inactive),94.5,96.9,-0.53% (inactive),4.26% (inactive)
CCOC(=O)N1CCN(S(=O)(=O)c2cc(Cl)ccc2Cl)CC1,106,94.5% (inactive),106% (inactive),90.7% (inactive),85% (inactive),2.05% (inactive),83,85,-3.38% (inactive),-0.32% (inactive)
O=C(CCCN1C(=O)c2ccccc2C1=O)Oc1ccc(F)cc1,98,98% (inactive),98% (inactive),98.2% (inactive),94.8% (inactive),9.54% (inactive),85.2,94.8,-5.47% (inactive),1.29% (inactive)
CCOc1ccccc1C(=O)N1CCN(c2cccc(Cl)c2)CC1,118,80% (inactive),118% (inactive),23.3% (active),28.2% (active),-35.7% (inactive),63.8,28.2,-4.53% (inactive),1.15% (inactive)
Cc1cc(C)c(S(=O)(=O)Nc2cccnc2)c(C)c1,100,91% (inactive),100% (inactive),105% (inactive),97.8% (inactive),8.71% (inactive),89.1,97.8,-4.93% (inactive),-0.16% (inactive)
Nc1ccc(C(=O)OCCCc2nc3ccccc3[nH]2)cc1,92,107% (inactive),92% (inactive),97.9% (inactive),99.1% (inactive),1.74% (inactive),97.4,99.1,5.41% (inactive),-19.1% (inactive)
C=CCn1cc(C(=O)NCCOC)c(=O)c2cc(S(=O)(=O)N(CC)CC)ccc21,98.5,93.5% (inactive),98.5% (inactive),86.6% (inactive),83.1% (inactive),-9.34% (inactive),92.4,83.1,-5.13% (inactive),-2.73% (inactive)
CC(=O)C1=C(O)C(=O)N(Cc2cccnc2)C1c1ccccc1 (stereo not given),101,114% (inactive),101% (inactive),97.8% (inactive),105% (inactive),10% (inactive),95.3,105,-6.13% (inactive),-1.77% (inactive)

# — PubChem BioAssay
